The target in series [1] is Genome polyprotein (dengue virus type 2) (UniProt P29990). The experiment in a line: Inhibition of DENV NS2B-NS3 protease assessed as fluorescence emission using benzoyl-Nle-Lys-Arg-Arg-AMC as substrate at 150 nM preincubated with enzyme for 60 min followed by substrate addition and measured for 15 min by fluorimetric assay. A digest of the protocol: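 The substrate is cleaved to release fluorescent AMC, and fluorescence intensity is the read-out. Percent inhibition is taken from triplicate measurements at 150 nM compound.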

Series [2] relates to BHK-21. The experiment in a line: Cytotoxicity against DENV infected hamster BHK-21 cells assessed as cell survival rate at 5 uM incubated for 5 days measured by CCK-8 assay. The settings on record: bhk-21, 120 h, time 5 day. Type of series: toxicity, cell-based, Mesocricetus auratus. In general terms: Formazan colour is commonly taken as a measure of viable cells.
Series [3] addresses T1, Genome polyprotein (dengue virus type 2, UniProt P29990). Briefly: Inhibition of DENV NS2B-NS3 protease assessed as fluorescence emission using benzoyl-Nle-Lys-Arg-Arg-AMC as substrate preincubated with enzyme for 60 min followed by substrate addition and measured for 15 min by fluorimetric assay. An outline of the steps: (§1)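 Fluorometric protease assay reading the fluorescence of product released from benzoyl-Nle-Lys-Arg-Arg-AMC cleavage, with aprotinin as a positive control. Percent inhibition was taken from triplicate measurements at 150 nM inhibitor. IC50 values were determined by a similar method for selected compounds.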

The target of series [4] is T1, Genome polyprotein. Briefly: Binding affinity to DENV NS2B-NS3 protease assessed as inhibition constant using benzoyl-Nle-Lys-Arg-Arg-AMC as substrate incubated for 60 min by measuring fluorescence intensity. A digest of the protocol: (§2)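 Time-dependent inactivation of DENV NS2B-NS3 protease was followed by fluorescence from cleavage of benzoyl-Nle-Lys-Arg-Arg-AMC at several inhibitor concentrations. kobs values were obtained at each concentration and plotted against inhibitor concentration to derive kinact, Ki and the second-order rate constant kinact/Ki.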

For series [5], the target named is Genome polyprotein (dengue virus type 2) (UniProt P29990). The experiment in a line: Inhibition of DENV NS2B-NS3 protease assessed as fluorescence emission using benzoyl-Nle-Lys-Arg-Arg-AMC as substrate at 1.4 to 16.7 uM by fluorimetric assay. The settings on record: dose 1.4-16.7 µM, time min <=60, TDE = time-dependent effect.
Series [6] shares this target. Briefly: Inhibition of DENV NS2B-NS3 protease assessed as inactivation constant using benzoyl-Nle-Lys-Arg-Arg-AMC as substrate incubated for 60 min by measuring fluorescence intensity. An outline of the steps: as §2
Series [7] concerns BHK-21. Briefly: Cytoprotective activity against DENV infected hamster BHK-21 cells assessed as cell survival rate at 5 uM incubated for 5 days measured by CCK-8 assay. The class given is functional, cell-based. Conditions: Mesocricetus auratus, time 5.0 day. A digest of the protocol: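 BHK-21 cells are infected with DENV and treated with compound at 5 μM. Cell viability is read by CCK-8. Survival rate is compared against the virus-infection control.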

For series [8], the target named is Genome polyprotein (dengue virus type 2) (UniProt P29990). Briefly: Inhibition of DENV NS2B-NS3 protease assessed as ratio of Kinact/Ki using benzoyl-Nle-Lys-Arg-Arg-AMC as substrate incubated for 60 min by measuring fluorescence intensity. A digest of the protocol: as §2
Series [9] deals with T1, Genome polyprotein. The experiment in a line: Inhibition of DENV2 NS2B-NS3 protease expressed in Escherichia coli assessed as fluorescence emission using Bz-nKRR-AMC as substrate by microplate reader assay. An outline of the steps:
as §1

The source made the active and inactive calls. No cut-off for these calls is given here.

Regarding `COc1ccc(S(=O)(=O)n2nc(OC(=O)c3ccc(N)cc3)cc2N)cc1`, the inhibition in series [1] was determined as 68.5%.
`Nc1cc(OC(=O)c2ccc(-c3ccccc3)cc2)nn1S(=O)(=O)c1ccc(Oc2ccccc2)cc1`: the inhibition in series [1] was found to be 95%.
As to `CCOc1ccc(S(=O)(=O)n2nc(OC(=O)c3ccc(-c4ccccc4)cc3)cc2N)cc1`, in the series with BHK-21 [2], the Activity result is recorded as “Non-Toxic”. Besides, the IC50 at Genome polyprotein [3] worked out at 6 nM. The Ki on Genome polyprotein [4] amounted to 0.665 µM. For the same molecule, the inhibition entry was “Tde” in series [5] and 100% in [1]. Besides, the Kinact in [6] was 1.05 10^-3/s. Further, the outcome in the series with BHK-21 [7] was Active. For the same molecule, the Ratio in series [8] was 1580.
In the case of `Nc1ccc(C(=O)Oc2cc(N)n(S(=O)(=O)c3ccccc3)n2)cc1`, the inhibition in series [1] was determined as 76.4%.
As to `Nc1ccc(C(=O)Oc2cc(N)n(S(=O)(=O)c3ccc(Oc4ccccc4)cc3)n2)cc1`, the IC50 at Genome polyprotein [3] is 9 nM. The inhibition in series [1] was found to be 100%.
In the case of `COc1ccc(C(=O)Oc2cc(N)n(S(=O)(=O)c3ccc(C(F)(F)F)cc3)n2)cc1`, the inhibition in [1] came to 16.1%.
For the molecule `Nc1cc(OC(=O)c2ccc(-c3ccccc3)cc2)nn1S(=O)(=O)c1ccc(C(F)(F)F)cc1`, in series [1], the inhibition was 41.2%.
`Nc1cc(OC(=O)c2ccc([N+](=O)[O-])cc2)nn1S(=O)(=O)c1ccc(Br)cc1`: the inhibition in series [1] turned out to be 17.3%.
Turning to `Nc1ccc(C(=O)Oc2cc(N)n(S(=O)(=O)c3ccc(F)cc3)n2)cc1`, in series [1], the inhibition amounted to 87.8%.
`CCOc1ccc(S(=O)(=O)n2nc(OC(=O)c3ccc(C)cc3)cc2N)cc1`: in series [1], the inhibition was 42.1%.
In the case of `Nc1ccc(C(=O)Oc2cc(N)n(S(=O)(=O)c3ccc(Cl)cc3)n2)cc1`, the inhibition in series [1] was found to be 85.6%.
Still for that read-out and setting: as for `CCOc1ccc(S(=O)(=O)n2nc(OC(=O)c3ccc(N)cc3)cc2N)cc1`, the figure is 71.9%; as for `Cc1ccc(C(=O)Oc2cc(N)n(S(=O)(=O)c3ccc(C(F)(F)F)cc3)n2)cc1`, 19.3%.
On to `Nc1ccc(C(=O)Oc2cc(N)n(S(=O)(=O)c3ccc(Br)cc3)n2)cc1`, for which the IC50 at Genome polyprotein [3] is 74 nM. Also, the inhibition in [1] was determined as 100%.
Take `Nc1cc(OC(=O)c2ccc([N+](=O)[O-])cc2)nn1S(=O)(=O)c1ccc(C(F)(F)F)cc1`: the inhibition in series [1] is 22%.
As for `CC(C)(C)c1ccc(S(=O)(=O)n2nc(OC(=O)c3ccc(N)cc3)cc2N)cc1`, the inhibition in [1] was 88.1%.
Take `CCOc1ccc(S(=O)(=O)n2nc(OC(=O)c3ccc(OC)cc3)cc2N)cc1`: the inhibition in series [1] is 43.6%.
In the case of `Nc1cc(OC(=O)c2ccc([N+](=O)[O-])cc2)nn1S(=O)(=O)c1ccc(Oc2ccccc2)cc1`, in [1], the inhibition stood at 64.3%.
Same read-out and setting: as for `Nc1cc(OC(=O)c2ccc([N+](=O)[O-])cc2)nn1S(=O)(=O)c1ccc(Cl)cc1`, the figure is 13.2%; as for `CCOc1ccc(S(=O)(=O)n2nc(OC(=O)c3ccc([N+](=O)[O-])cc3)cc2N)cc1`, 32.6%.
For `CC(C)(C)c1ccc(S(=O)(=O)n2nc(OC(=O)c3ccc(-c4ccccc4)cc3)cc2N)cc1`, in series [1], the inhibition came to 59.8%.
Turning to `COc1ccc(S(=O)(=O)n2nc(OC(=O)c3ccc(-c4ccccc4)cc3)cc2N)cc1`, the IC50 at Genome polyprotein [3] and on Genome polyprotein [9] was 500 nM throughout. Further, the Ki on Genome polyprotein [4] amounted to 7.25 µM. The inhibition entry in [5] is “Tde”; in series [1], 59.7%. Besides, the Kinact in series [6] is 1.13 10^-3/s. In series [8], the Ratio turned out to be 156.
As for `Nc1cc(OC(=O)c2ccc([N+](=O)[O-])cc2)nn1S(=O)(=O)c1ccccc1`, the inhibition in series [1] amounted to 27.3%.
Turning to `Nc1ccc(C(=O)Oc2cc(N)n(S(=O)(=O)c3ccc(C(F)(F)F)cc3)n2)cc1`, in series [1], the inhibition was 52.6%.
On the same count and under the same terms, for `CC(C)(C)c1ccc(S(=O)(=O)n2nc(OC(=O)c3ccc([N+](=O)[O-])cc3)cc2N)cc1` the value was 20.4%; for `Cc1ccc(C(=O)Oc2cc(N)n(S(=O)(=O)c3ccc(Oc4ccccc4)cc3)n2)cc1`, 81%.
In the case of `Nc1cc(OC(=O)c2ccc(-c3ccccc3)cc2)nn1S(=O)(=O)c1ccccc1`, at Genome polyprotein [3], the IC50 was determined as 12 nM. In addition, the inhibition in series [1] is 100%.
In the case of `COc1ccc(C(=O)Oc2cc(N)n(S(=O)(=O)c3ccc(Oc4ccccc4)cc3)n2)cc1`, the inhibition in [1] was found to be 76.7%.

One may read the inhibition as how much of the control response was suppressed. As usually defined, the IC50 is the concentration needed to halve the response being measured. As usually defined, the Ki is the equilibrium dissociation constant of an inhibitor or competing ligand from its target.

The values are drawn from ChEMBL document CHEMBL5038677, “Identification and In Silico Binding Study of a Highly Potent DENV NS2B-NS3 Covalent Inhibitor” (ACS Med Chem Lett, 2022).
